ChEMBL document CHEMBL1126974, “The effect of NMeTyr5 substitution in luteinizing hormone-releasing hormone antagonists” (J Med Chem, 1993)
pKi: −log10 of the molar value. Values after ≈ are worked out from the molar mass of the structure shown. Non-standard residues stand in square brackets, D forms with d. Residues, ends and D or L forms follow the SMILES beside them. *: point of attachment. dNva(5-oxo-5-(4-MeOPh)) = COc1ccc(C(=O)CC[C@@H](N)C(=O)O)cc1; dPhe(4-Cl) = N[C@H](Cc1ccc(Cl)cc1)C(=O)O; d2Nal = N[C@H](Cc1ccc2ccccc2c1)C(=O)O; Lys(iPr) = CC(C)NCCCC[C@H](N)C(=O)O; NMeY = CN[C@@H](Cc1ccc(O)cc1)C(=O)O; dBta = N[C@H](Cc1csc2ccccc12)C(=O)O; dCit = NC(=O)NCCC[C@@H](N)C(=O)O; d3Pal = N[C@H](Cc1cccnc1)C(=O)O; Nicotinoyl = O=C(c1cccnc1)*

Legend:
Rattus norvegicus [1] = species: Rattus norvegicus; assay: The negative logarithm of the concentration of the antagonist that requires 2-fold higher concentration of the agonist to release LH from cultured rat pituitary cells; type: functional, cell-based; details: Pituitary gland cell, read-out: pA2 (converted)
Summary of the method: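 Cultured rat pituitary cells stimulated with LHRH agonist in presence of antagonist dissolved in 10 mmol Tris buffer pH 7.4; LH release measured. pA2 taken as negative log of antagonist concentration requiring 2-fold higher agonist concentration for LH release.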

[2] = target: T1, Gonadotropin-releasing hormone receptor (Rattus norvegicus, UniProt P30969); assay: The negative logarithm of the concentration of antagonist that inhibits 50% of the binding of 125 I-labeled leuprolide to the rat pituitary LHRH receptor
T1 sequence (P30969 whole entry): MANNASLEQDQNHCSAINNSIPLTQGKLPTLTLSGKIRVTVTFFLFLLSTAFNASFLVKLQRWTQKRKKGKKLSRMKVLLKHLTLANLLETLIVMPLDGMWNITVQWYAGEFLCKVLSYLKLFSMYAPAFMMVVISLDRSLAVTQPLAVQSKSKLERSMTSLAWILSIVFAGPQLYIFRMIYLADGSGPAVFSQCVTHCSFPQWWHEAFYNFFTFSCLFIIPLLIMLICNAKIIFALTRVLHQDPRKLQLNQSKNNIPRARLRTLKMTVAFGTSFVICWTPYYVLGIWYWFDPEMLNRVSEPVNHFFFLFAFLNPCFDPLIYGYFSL
Summary of the method: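 Competition binding to rat pituitary LHRH receptor with 125I-labeled leuprolide as radioligand; compounds dissolved in 10 mmol Tris buffer pH 7.4. Concentration inhibiting 50% of tracer binding determined and expressed as its negative logarithm (pKi). TFA salts unless indicated.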

[3] = Solubility was determined in 5% dextrose, pH 4.5; type: physicochemical
Summary of the method: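 Solubility measured in 5% dextrose at pH 4.5, reported in mg/mL; some peptides measured as TFA salts, others as acetate salts.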

Rattus norvegicus [4] = species: Rattus norvegicus; assay: Effective dose of the antagonist that gives 50% of the maximal release of histamine from rat peritoneal mast cells; type: functional; details: read-out: ED50 (the source's name)
Summary of the method: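 Mast cells from rat peritoneum; compounds dissolved in 5.6 mM glucose, 0.1% BSA in Dulbecco phosphate-buffered saline pH 7.4. Released histamine quantified by RIA kit; value is dose giving 50% of maximal histamine release, in µg/mL. Tested as TFA salts unless indicated.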

CC(=O)N[C@H](Cc1ccc(Cl)cc1)C(=O)N[C@H](Cc1ccc(Cl)cc1)C(=O)N[C@H](Cc1csc2ccccc12)C(=O)N[C@@H](CO)C(=O)N[C@@H](Cc1ccc(O)cc1)C(=O)N[C@H](CCCCN)C(=O)N[C@@H](CC(C)C)C(=O)N[C@@H](CCCN=C(N)N)C(=O)N1CCC[C@H]1C(=O)N[C@H](C)C(N)=O [listing 1 of 2 here]
Kb (Rattus norvegicus [1]): 0.00646 nM
pKi [2]: 10.48
solubility [3]: < 100 µg/mL

CC(=O)N[C@H](Cc1ccc(Cl)cc1)C(=O)N[C@H](Cc1ccc(Cl)cc1)C(=O)N[C@H](Cc1csc2ccccc12)C(=O)N[C@@H](CO)C(=O)N[C@@H](Cc1ccc(O)cc1)C(=O)N[C@H](CCCCN)C(=O)N[C@@H](CC(C)C)C(=O)N[C@@H](CCCN=C(N)N)C(=O)N1CCC[C@H]1C(=O)N[C@H](C)C(N)=O [listing 2 of 2 here]
EC50 (Rattus norvegicus [4]): 0.62 µg/mL (≈ 0.43 µM)

CC(=O)N[C@H](Cc1ccc2ccccc2c1)C(=O)N[C@H](Cc1ccc(Cl)cc1)C(=O)N[C@H](Cc1cccnc1)C(=O)N[C@@H](CO)C(=O)N(C)[C@@H](Cc1ccc(O)cc1)C(=O)N[C@H](CCCNC(N)=O)C(=O)N[C@@H](CC(C)C)C(=O)N[C@@H](CCCN=C(N)N)C(=O)N1CCC[C@H]1C(=O)N[C@H](C)C(N)=O [listing 1 of 2 here]
Kb (Rattus norvegicus [1]): 0.0158 nM
pKi [2]: 10.87
solubility [3]: 12000 µg/mL (≈ 8300 µM)

CC(=O)N[C@H](Cc1ccc2ccccc2c1)C(=O)N[C@H](Cc1ccc(Cl)cc1)C(=O)N[C@H](Cc1cccnc1)C(=O)N[C@@H](CO)C(=O)N(C)[C@@H](Cc1ccc(O)cc1)C(=O)N[C@H](CCCNC(N)=O)C(=O)N[C@@H](CC(C)C)C(=O)N[C@@H](CCCN=C(N)N)C(=O)N1CCC[C@H]1C(=O)N[C@H](C)C(N)=O [listing 2 of 2 here]
EC50 (Rattus norvegicus [4]): 1.65 µg/mL (≈ 1.14 µM)

CC(=O)N[C@H](Cc1ccc2ccccc2c1)C(=O)N[C@H](Cc1ccc(Cl)cc1)C(=O)N[C@H](Cc1cccnc1)C(=O)N[C@@H](CO)C(=O)N[C@@H](CCCCNC(=O)c1cccnc1)C(=O)N[C@H](CCCCNC(=O)c1cccnc1)C(=O)N[C@@H](CC(C)C)C(=O)N[C@@H](CCCCNC(C)C)C(=O)N1CCC[C@H]1C(=O)N[C@H](C)C(N)=O (Ac-[d2Nal][dPhe(4-Cl)][d3Pal]SK(Nicotinoyl)[dK](Nicotinoyl)L[Lys(iPr)]P[dA]-NH2) [listing 1 of 2 here]
Kb (Rattus norvegicus [1]): 0.0234 nM
pKi [2]: 10.21
solubility [3]: 1100 µg/mL (≈ 691 µM)

CC(=O)N[C@H](Cc1ccc2ccccc2c1)C(=O)N[C@H](Cc1ccc(Cl)cc1)C(=O)N[C@H](Cc1cccnc1)C(=O)N[C@@H](CO)C(=O)N[C@@H](CCCCNC(=O)c1cccnc1)C(=O)N[C@H](CCCCNC(=O)c1cccnc1)C(=O)N[C@@H](CC(C)C)C(=O)N[C@@H](CCCCNC(C)C)C(=O)N1CCC[C@H]1C(=O)N[C@H](C)C(N)=O (Ac-[d2Nal][dPhe(4-Cl)][d3Pal]SK(Nicotinoyl)[dK](Nicotinoyl)L[Lys(iPr)]P[dA]-NH2) [listing 2 of 2 here]
EC50 (Rattus norvegicus [4]): 261 µg/mL (≈ 164 µM)

COc1ccc(C(=O)CC[C@@H](NC(=O)[C@H](CCCN=C(N)N)NC(=O)[C@H](CO)NC(=O)[C@@H](Cc2cccnc2)NC(=O)[C@@H](Cc2ccc(Cl)cc2)NC(=O)[C@@H](Cc2ccc3ccccc3c2)NC(C)=O)C(=O)N[C@@H](CC(C)C)C(=O)N[C@@H](CCCN=C(N)N)C(=O)N2CCC[C@H]2C(=O)N[C@H](C)C(N)=O)cc1 (Ac-[d2Nal][dPhe(4-Cl)][d3Pal]SR[dNva(5-oxo-5-(4-MeOPh))]LRP[dA]-NH2) [listing 1 of 2 here]
Kb (Rattus norvegicus [1]): 0.00871 nM
pKi [2]: 10.28

COc1ccc(C(=O)CC[C@@H](NC(=O)[C@H](CCCN=C(N)N)NC(=O)[C@H](CO)NC(=O)[C@@H](Cc2cccnc2)NC(=O)[C@@H](Cc2ccc(Cl)cc2)NC(=O)[C@@H](Cc2ccc3ccccc3c2)NC(C)=O)C(=O)N[C@@H](CC(C)C)C(=O)N[C@@H](CCCN=C(N)N)C(=O)N2CCC[C@H]2C(=O)N[C@H](C)C(N)=O)cc1 (Ac-[d2Nal][dPhe(4-Cl)][d3Pal]SR[dNva(5-oxo-5-(4-MeOPh))]LRP[dA]-NH2) [listing 2 of 2 here]
EC50 (Rattus norvegicus [4]): 1.11 µg/mL (≈ 0.747 µM)

CC(=O)N[C@H](Cc1ccc2ccccc2c1)C(=O)N[C@H](Cc1ccc(Cl)cc1)C(=O)N[C@H](Cc1cccnc1)C(=O)N[C@@H](CO)C(=O)N[C@@H](Cc1ccc(O)cc1)C(=O)N[C@H](CCCNC(N)=O)C(=O)N[C@@H](CC(C)C)C(=O)N[C@@H](CCCN=C(N)N)C(=O)N1CCC[C@H]1C(=O)N[C@H](C)C(N)=O (Ac-[d2Nal][dPhe(4-Cl)][d3Pal]SY[dCit]LRP[dA]-NH2) [listing 1 of 2 here]
Kb (Rattus norvegicus [1]): 0.0355 nM

CC(=O)N[C@H](Cc1ccc2ccccc2c1)C(=O)N[C@H](Cc1ccc(Cl)cc1)C(=O)N[C@H](Cc1cccnc1)C(=O)N[C@@H](CO)C(=O)N[C@@H](Cc1ccc(O)cc1)C(=O)N[C@H](CCCNC(N)=O)C(=O)N[C@@H](CC(C)C)C(=O)N[C@@H](CCCNC(=N)N)C(=O)N1CCC[C@H]1C(=O)N[C@H](C)C(N)=O (Ac-[d2Nal][dPhe(4-Cl)][d3Pal]SY[dCit]LRP[dA]-NH2)
pKi [2]: 9.93
solubility [3]: < 1000 µg/mL

CC(=O)N[C@H](Cc1ccc2ccccc2c1)C(=O)N[C@H](Cc1ccc(Cl)cc1)C(=O)N[C@H](Cc1cccnc1)C(=O)N[C@@H](CO)C(=O)N[C@@H](Cc1ccc(O)cc1)C(=O)N[C@H](CCCNC(N)=O)C(=O)N[C@@H](CC(C)C)C(=O)N[C@@H](CCCN=C(N)N)C(=O)N1CCC[C@H]1C(=O)N[C@H](C)C(N)=O (Ac-[d2Nal][dPhe(4-Cl)][d3Pal]SY[dCit]LRP[dA]-NH2) [listing 2 of 2 here]
EC50 (Rattus norvegicus [4]): 1.11 µg/mL (≈ 0.776 µM)

CC(=O)N[C@H](Cc1ccc2ccccc2c1)C(=O)N[C@H](Cc1ccc(Cl)cc1)C(=O)N[C@H](Cc1cccnc1)C(=O)N[C@@H](CO)C(=O)N(C)[C@@H](Cc1ccc(O)cc1)C(=O)N[C@H](CCCCNC(=O)c1cccnc1)C(=O)N[C@@H](CC(C)C)C(=O)N[C@@H](CCCCNC(C)C)C(=O)N1CCC[C@H]1C(=O)N[C@H](C)C(N)=O (Ac-[d2Nal][dPhe(4-Cl)][d3Pal]S[NMeY][dK](Nicotinoyl)L[Lys(iPr)]P[dA]-NH2) [listing 1 of 2 here]
Kb (Rattus norvegicus [1]): 0.00589 nM
solubility [3]: > 20000 µg/mL

CC(=O)N[C@H](Cc1ccc2ccccc2c1)C(=O)N[C@H](Cc1ccc(Cl)cc1)C(=O)N[C@H](Cc1cccnc1)C(=O)N[C@@H](CO)C(=O)N(C)[C@@H](Cc1ccc(O)cc1)C(=O)N[C@H](CCCCNC(=O)c1cccnc1)C(=O)N[C@@H](CC(C)C)C(=O)N[C@@H](CCCCNC(C)C)C(=O)N1CCC[C@H]1C(=O)N[C@H](C)C(N)=O (Ac-[d2Nal][dPhe(4-Cl)][d3Pal]S[NMeY][dK](Nicotinoyl)L[Lys(iPr)]P[dA]-NH2) [listing 2 of 2 here]
EC50 (Rattus norvegicus [4]): 10 µg/mL (≈ 6.51 µM)

CC(=O)N[C@H](Cc1ccc(Cl)cc1)C(=O)N[C@H](Cc1ccc(Cl)cc1)C(=O)N[C@H](Cc1csc2ccccc12)C(=O)N[C@@H](CO)C(=O)N(C)[C@@H](Cc1ccc(O)cc1)C(=O)N[C@H](CCCCN)C(=O)N[C@@H](CC(C)C)C(=O)N[C@@H](CCCN=C(N)N)C(=O)N1CCC[C@H]1C(=O)N[C@H](C)C(N)=O (Ac-[dPhe(4-Cl)][dPhe(4-Cl)][dBta]S[NMeY][dK]LRP[dA]-NH2) [listing 1 of 2 here]
Kb (Rattus norvegicus [1]): 0.00501 nM
pKi [2]: 10.63
solubility [3]: > 25000 µg/mL

CC(=O)N[C@H](Cc1ccc(Cl)cc1)C(=O)N[C@H](Cc1ccc(Cl)cc1)C(=O)N[C@H](Cc1csc2ccccc12)C(=O)N[C@@H](CO)C(=O)N(C)[C@@H](Cc1ccc(O)cc1)C(=O)N[C@H](CCCCN)C(=O)N[C@@H](CC(C)C)C(=O)N[C@@H](CCCN=C(N)N)C(=O)N1CCC[C@H]1C(=O)N[C@H](C)C(N)=O (Ac-[dPhe(4-Cl)][dPhe(4-Cl)][dBta]S[NMeY][dK]LRP[dA]-NH2) [listing 2 of 2 here]
EC50 (Rattus norvegicus [4]): < 0.5 µg/mL
